Columns and labels:
[1] = target: T1, cGMP-specific 3',5'-cyclic phosphodiesterase (Homo sapiens, UniProt O76074); assay: Inhibition of PDE5 at 2 uM
Outline: (§1)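 PDE5 enzyme preparation was stored frozen at -80 °C with 1 g/L bovine serum albumin until use. […] Activity is reported as percent inhibition at the single test concentration indicated.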

[2] = test system: Phosphodiesterase 6 (Bos taurus); assay: Inhibition of PDE6 at 2 uM
[3] = target: T1, cGMP-specific 3',5'-cyclic phosphodiesterase; assay: Inhibition of PDE5
[4] = test system: Phosphodiesterase 6 (Bos taurus); assay: Inhibition of PDE6 at 0.2 uM
Homo sapiens = organism: Homo sapiens; assay: Selectivity for PDE5 over PDE6
[5] = target: Phosphodiesterase 6 (Bos taurus); assay: Inhibition of PDE6
[6] = target: T1, cGMP-specific 3',5'-cyclic phosphodiesterase; assay: Inhibition of PDE5 at 0.2 uM; outline: as §1

An inhibition [1] of 38.8% and an inhibition [2] of 4.5% were found for `Cc1nn(Cc2ccccc2)c(=O)c2nc(C)n3nc(-c4ccc(F)cc4)cc3c12` in this work.
An IC50 [3] of 100 nM and an inhibition [2] of 59.8% were found for `Cc1nc2c(=O)n(Cc3ccccc3)nc(C(C)C)c2c2cc(-c3ccccc3)nn12` in this work.
An IC50 [3] of 79 nM and an inhibition [2] of 16.9% were found for `COC(=O)CCc1nc2c(=O)n(Cc3ccccc3)nc(C)c2c2cc(-c3ccccc3)nn12` in this work.
An inhibition [1] of 49.3% and an inhibition [4] of 53.4% were found for `CCn1nc(C)c2c(nc(C)n3nc(-c4ccccc4)cc23)c1=O` in this work.
A Selectivity ratio (Homo sapiens) of 15, an IC50 [3] of 40 nM and an IC50 [5] of 0.61 µM were found for `CCCc1nc2c(=O)n(Cc3ccccc3)nc(C)c2c2cc(-c3ccccc3)nn12` in this work.
An IC50 [3] of 370 nM and an IC50 [5] of 4.7 µM were found for `Cc1nn(Cc2ccccc2)c(=O)c2nc(C)n3nc(-c4ccc(Cl)cc4)cc3c12` in this work.
A Selectivity ratio (Homo sapiens) greater than 20, an IC50 [3] of 100 nM and an inhibition [2] of 3.8% were found for `COc1cccc(Cn2nc(C)c3c(nc(C)n4nc(-c5ccccc5)cc34)c2=O)c1` in this work.
An IC50 [3] of 71 nM and an IC50 [5] of 0.33 µM were found for `CCOCc1nn(Cc2ccccc2)c(=O)c2nc(C)n3nc(-c4ccccc4)cc3c12` in this work.
An inhibition [1] of 67.7% and an inhibition [2] of 26.6% were found for `Cc1nn(CCC2CCNCC2)c(=O)c2nc(C)n3nc(-c4ccccc4)cc3c12` in this work.
An IC50 [3] of 240 nM and an inhibition [2] of 39.4% were found for `Cc1nn(Cc2ccncc2)c(=O)c2nc(C)n3nc(-c4ccccc4)cc3c12` in this work.
An inhibition [1] of 14.3% and an inhibition [2] of 12.3% were found for `Cc1nc2c(=O)n(Cc3ccccc3)nc(C3CCCC3)c2c2cc(-c3ccccc3)nn12` in this work.
An inhibition [1] of 56.8% was found for `Cc1nnc(NCc2ccc3c(c2)OCO3)c2nc(C)n3nc(-c4ccccc4)cc3c12` in this work.
An inhibition [1] of 3.8% and an inhibition [2] of 2.8% were found for `Cc1nn(Cc2ccccc2)c(=O)c2nc(C)n3nc(-c4ccc(S(C)(=O)=O)cc4)cc3c12` in this work.
A Selectivity ratio (Homo sapiens) of 16, an IC50 [3] of 140 nM and an IC50 [5] of 2.2 µM were found for `Cc1nn(Cc2ccccc2)c(=O)c2nc(C)n3nc(-c4ccsc4)cc3c12` in this work.
An inhibition [6] of 19.7% and an inhibition [4] of 0.3% were found for `C#CCn1nc(C)c2c(nc(C)n3nc(-c4ccccc4)cc23)c1=O` in this work.
An inhibition [1] of 44.7% and an inhibition [2] of 1.2% were found for `Cc1nn(C(C)C)c(=O)c2nc(C)n3nc(-c4ccccc4)cc3c12` in this work.
An inhibition [1] of 52.4% was found for `Cc1nnc(NCc2ccccc2)c2nc(C)n3nc(-c4ccccc4)cc3c12` in this work.
A Selectivity ratio (Homo sapiens) greater than 240, an IC50 [3] of 8.3 nM and an inhibition [2] of 22.8% were found for `CC(=O)CCc1nc2c(=O)n(Cc3ccccc3)nc(C)c2c2cc(-c3ccccc3)nn12` in this work.
An IC50 [3] of 95 nM and an inhibition [2] of 1.1% were found for `COC(=O)CCCCc1nc2c(=O)n(Cc3ccccc3)nc(C)c2c2cc(-c3ccccc3)nn12` in this work.
An inhibition [1] of 54.6% and an inhibition [2] of 32.5% were found for `CCCCn1nc(C)c2c(nc(C)n3nc(-c4ccccc4)cc23)c1=O` in this work.
An IC50 [3] of 470 nM and an IC50 [5] of 0.28 µM were found for `Cc1nn(Cc2ccccc2)c(=O)c2nc(C)n3nc(-c4cccnc4)cc3c12` in this work.
An IC50 [3] of 180 nM and an IC50 [5] of 0.86 µM were found for `Cc1nn(Cc2ccccc2)c(=O)c2ncn3nc(-c4ccccc4)cc3c12` in this work.
An inhibition [6] of 23% and an inhibition [4] of 30% were found for `Cc1nc2c(=O)n(Cc3ccccc3)nc(CN3CCN(C)CC3)c2c2cc(-c3ccccc3)nn12` in this work.
An inhibition [6] of 7.6% and an inhibition [4] of 11.2% were found for `Cc1nn(CC(=O)O)c(=O)c2nc(C)n3nc(-c4ccccc4)cc3c12` in this work.
An IC50 [3] of 50 nM and an IC50 [5] of 0.33 µM were found for `Cc1nn(Cc2ccccc2)c(=O)c2nc(C)n3nc(-c4ccoc4)cc3c12` in this work.
An inhibition [2] of 25% was found for `Cc1nn(Cc2ccccc2)c(=O)c2nc(C)n3nc(-c4ccccc4)cc3c12` in this work.
An IC50 [3] of 220 nM and an inhibition [2] of 21.8% were found for `CCc1nn(Cc2ccccc2)c(=O)c2nc(C)n3nc(-c4ccccc4)cc3c12` in this work.
An inhibition [1] of 44.9% and an inhibition [2] of 6.9% were found for `CCCn1nc(C)c2c(nc(C)n3nc(-c4ccccc4)cc23)c1=O` in this work.
An IC50 [3] of 390 nM and an inhibition [2] of 7% were found for `Cc1nn(Cc2ccc3c(c2)OCO3)c(=O)c2nc(C)n3nc(-c4ccccc4)cc3c12` in this work.
